# Test system: Klebsiella oxytoca
# Test: Antibacterial activity against Klebsiella oxytoca ATCC 700324 after 24 hrs by broth microdilution method
# Assay type: functional, organism-based
# Details: ATCC 700324, 24 h
row,Structure (SMILES),IC50 [µM]
1,COC1OC(c2ccccc2)=Cc2nc3ccccc3cc21 (stereo not given),> 100
2,CCOC1OC(c2ccccc2)=Cc2nc3ccccc3cc21 (stereo not given),63

# Test system: Nakaseomyces nivariensis
# Test: Antifungal activity against Candida nivariensis 5937-63 after 48 hrs by broth microdilution method
# Assay type: functional, organism-based
# Details: 5937-63, 48 h
# How it was run: (§1)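 Candida strains were grown on nutrient agar at 35–37 °C for 24 h and suspended in normal saline at 1.0–5.0 × 10³ cfu mL⁻¹, matched to a 0.5 McFarland standard. Broth microdilution was run in RPMI 1640 buffered with MOPS, with growth and sterility controls. Plates were incubated at 35–37 °C in a moist dark chamber, shaken, and read for optical density at 490 nm after 48 h.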
row,Structure (SMILES),IC50 [µM]
1,COC1OC(c2ccccc2)=Cc2nc3ccccc3cc21 (stereo not given),> 100
2,CCOC1OC(c2ccccc2)=Cc2nc3ccccc3cc21 (stereo not given),16

# Test system: Ishikawa
# Test: Growth inhibition of human Ishikawa cells after 48 hrs by sulforhodamine B assay
# Assay type: functional
# Details: not given
# How it was run: (§2)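 Human solid tumor cells were exposed to drug for 48 h. Growth was measured by sulforhodamine B staining, and results were expressed as GI₅₀ (50% growth inhibition).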
row,Structure (SMILES),GI50 [µM]
1,C=CCN1C(c2ccccc2)=Cc2nc3ccccc3cc2C1C(Cl)(Cl)Cl (stereo not given),31
2,ClC(Cl)(Cl)C1c2cc3ccccc3nc2C=C(c2ccccc2)N1CCc1ccccc1 (stereo not given),25
3,ClC(Cl)(Cl)C1c2cc3ccccc3nc2C=C(c2ccccc2)N1CCN1CCOCC1 (stereo not given),17
4,COC1OC(c2ccccc2)=Cc2nc3ccccc3cc21 (stereo not given),> 100
5,CCOC1OC(c2ccccc2)=Cc2nc3ccccc3cc21 (stereo not given),> 100
6,ClC(Cl)(Cl)C1c2cc3ccccc3nc2C=C(c2ccccc2)N1Cc1ccccc1 (stereo not given),15
7,CCCCN1C(c2ccccc2)=Cc2nc3ccccc3cc2C1C(Cl)(Cl)Cl (stereo not given),3.1
8,CCOc1ccc(CCN2C(c3ccccc3)=Cc3nc4ccccc4cc3C2C(Cl)(Cl)Cl)cc1OCC (stereo not given),4.1

# Test system: Pseudomonas aeruginosa
# Test: Antibacterial activity against Pseudomonas aeruginosa ATCC 27853 after 24 hrs by broth microdilution method
# Assay type: functional, organism-based
# Details: ATCC 27853, 24 h
# How it was run: as §1, with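 “Bacteria” for “Candida strains”, “about 5.0” for “1.0–5.0”, “10⁵” for “10³”, “Mueller Hinton broth” for “RPMI 1640 buffered with MOPS,”, “630” for “490”, “24” for “48”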
row,Structure (SMILES),IC50 [µM]
1,COC1OC(c2ccccc2)=Cc2nc3ccccc3cc21 (stereo not given),> 100
2,CCOC1OC(c2ccccc2)=Cc2nc3ccccc3cc21 (stereo not given),22

# Test system: HeLa
# Test: Growth inhibition of human HeLa cells after 48 hrs by sulforhodamine B assay
# Assay type: functional
# Details: not given
# How it was run: as §2
row,Structure (SMILES),GI50 [µM]
1,C=CCN1C(c2ccccc2)=Cc2nc3ccccc3cc2C1C(Cl)(Cl)Cl (stereo not given),32
2,ClC(Cl)(Cl)C1c2cc3ccccc3nc2C=C(c2ccccc2)N1CCc1ccccc1 (stereo not given),38
3,ClC(Cl)(Cl)C1c2cc3ccccc3nc2C=C(c2ccccc2)N1CCN1CCOCC1 (stereo not given),6.5
4,COC1OC(c2ccccc2)=Cc2nc3ccccc3cc21 (stereo not given),> 100
5,CCOC1OC(c2ccccc2)=Cc2nc3ccccc3cc21 (stereo not given),> 100
6,ClC(Cl)(Cl)C1c2cc3ccccc3nc2C=C(c2ccccc2)N1Cc1ccccc1 (stereo not given),27
7,CCCCN1C(c2ccccc2)=Cc2nc3ccccc3cc2C1C(Cl)(Cl)Cl (stereo not given),6.1
8,CCOc1ccc(CCN2C(c3ccccc3)=Cc3nc4ccccc4cc3C2C(Cl)(Cl)Cl)cc1OCC (stereo not given),5.6

# Test system: SW1573
# Test: Growth inhibition of human SW1573 cells after 48 hrs by sulforhodamine B assay
# Assay type: functional
# Details: SW1573, 48 h
# How it was run: as §2
row,Structure (SMILES),GI50 [µM]
1,C=CCN1C(c2ccccc2)=Cc2nc3ccccc3cc2C1C(Cl)(Cl)Cl (stereo not given),46
2,ClC(Cl)(Cl)C1c2cc3ccccc3nc2C=C(c2ccccc2)N1CCc1ccccc1 (stereo not given),5.5
3,ClC(Cl)(Cl)C1c2cc3ccccc3nc2C=C(c2ccccc2)N1CCN1CCOCC1 (stereo not given),31
4,COC1OC(c2ccccc2)=Cc2nc3ccccc3cc21 (stereo not given),> 100
5,CCOC1OC(c2ccccc2)=Cc2nc3ccccc3cc21 (stereo not given),> 100
6,ClC(Cl)(Cl)C1c2cc3ccccc3nc2C=C(c2ccccc2)N1Cc1ccccc1 (stereo not given),5.1
7,CCCCN1C(c2ccccc2)=Cc2nc3ccccc3cc2C1C(Cl)(Cl)Cl (stereo not given),6.5
8,CCOc1ccc(CCN2C(c3ccccc3)=Cc3nc4ccccc4cc3C2C(Cl)(Cl)Cl)cc1OCC (stereo not given),4.3

# Test system: Escherichia coli
# Test: Antibacterial activity against Escherichia coli ATCC 25922 after 24 hrs by broth microdilution method
# Assay type: functional, organism-based
# Details: ATCC 25922, 24 h
# How it was run: as §1, with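 “Bacteria” for “Candida strains”, “about 5.0” for “1.0–5.0”, “10⁵” for “10³”, “Mueller Hinton broth” for “RPMI 1640 buffered with MOPS,”, “630” for “490”, “24” for “48”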
row,Structure (SMILES),IC50 [µM]
1,COC1OC(c2ccccc2)=Cc2nc3ccccc3cc21 (stereo not given),> 100
2,CCOC1OC(c2ccccc2)=Cc2nc3ccccc3cc21 (stereo not given),20

# Test system: Staphylococcus aureus
# Test: Antibacterial activity against Staphylococcus aureus NRS 107 after 24 hrs by broth microdilution method
# Assay type: functional, organism-based
# Details: NRS 107, 24 h
# How it was run: (§3)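 Bacteria grown on nutrient agar at 35–37 °C for 24 h, then suspended in normal saline to approximately 5.0 × 10⁵ cfu mL⁻¹, matched to 0.5 McFarland. Broth microdilution in Mueller Hinton broth with growth and sterility controls. Incubated at 35–37 °C in a moist dark chamber, shaken, and optical density read at 630 nm after 24 h.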
row,Structure (SMILES),IC50 [µM]
1,COC1OC(c2ccccc2)=Cc2nc3ccccc3cc21 (stereo not given),> 100
2,CCOC1OC(c2ccccc2)=Cc2nc3ccccc3cc21 (stereo not given),24

# Test system: Staphylococcus aureus
# Test: Antibacterial activity against Staphylococcus aureus ATCC 29213 after 24 hrs by broth microdilution method
# Assay type: functional, organism-based
# Details: ATCC 29213, 24 h
# How it was run: as §3
row,Structure (SMILES),IC50 [µM]
1,COC1OC(c2ccccc2)=Cc2nc3ccccc3cc21 (stereo not given),29
2,CCOC1OC(c2ccccc2)=Cc2nc3ccccc3cc21 (stereo not given),23

# Test system: Pichia kudriavzevii
# Test: Antifungal activity against Candida krusei ATCC 6258 after 48 hrs by broth microdilution method
# Assay type: functional, organism-based
# Details: ATCC 6258, 48 h
# How it was run: as §1
row,Structure (SMILES),IC50 [µM]
1,COC1OC(c2ccccc2)=Cc2nc3ccccc3cc21 (stereo not given),> 100
2,CCOC1OC(c2ccccc2)=Cc2nc3ccccc3cc21 (stereo not given),4.5

# Test system: Escherichia coli
# Test: Antibacterial activity against Escherichia coli ATCC 35218 after 24 hrs by broth microdilution method
# Assay type: functional, organism-based
# Details: ATCC 35218, 24 h
# How it was run: (§4)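 Bacteria were grown on nutrient agar at 35–37 °C for 24 h and suspended in normal saline at about 5.0 × 10⁵ cfu mL⁻¹, matched to a 0.5 McFarland standard. Broth microdilution was run in Mueller Hinton broth with growth and sterility controls. Plates were incubated at 35–37 °C in a moist dark chamber, shaken, and read for optical density at 630 nm after 24 h.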
row,Structure (SMILES),IC50 [µM]
1,COC1OC(c2ccccc2)=Cc2nc3ccccc3cc21 (stereo not given),> 100
2,CCOC1OC(c2ccccc2)=Cc2nc3ccccc3cc21 (stereo not given),27

# Test system: WiDr
# Test: Growth inhibition of human WiDr cells after 48 hrs by sulforhodamine B assay
# Assay type: functional
# Details: not given
# How it was run: as §2
row,Structure (SMILES),GI50 [µM]
1,C=CCN1C(c2ccccc2)=Cc2nc3ccccc3cc2C1C(Cl)(Cl)Cl (stereo not given),42
2,ClC(Cl)(Cl)C1c2cc3ccccc3nc2C=C(c2ccccc2)N1CCc1ccccc1 (stereo not given),57
3,ClC(Cl)(Cl)C1c2cc3ccccc3nc2C=C(c2ccccc2)N1CCN1CCOCC1 (stereo not given),20
4,COC1OC(c2ccccc2)=Cc2nc3ccccc3cc21 (stereo not given),> 100
5,CCOC1OC(c2ccccc2)=Cc2nc3ccccc3cc21 (stereo not given),> 100
6,ClC(Cl)(Cl)C1c2cc3ccccc3nc2C=C(c2ccccc2)N1Cc1ccccc1 (stereo not given),46
7,CCCCN1C(c2ccccc2)=Cc2nc3ccccc3cc2C1C(Cl)(Cl)Cl (stereo not given),16
8,CCOc1ccc(CCN2C(c3ccccc3)=Cc3nc4ccccc4cc3C2C(Cl)(Cl)Cl)cc1OCC (stereo not given),37

# Test system: Staphylococcus aureus
# Test: Antibacterial activity against Staphylococcus aureus ATCC 25923 after 24 hrs by broth microdilution method
# Assay type: functional, organism-based
# Details: ATCC 25923, 24 h
# How it was run: as §3
row,Structure (SMILES),IC50 [µM]
1,COC1OC(c2ccccc2)=Cc2nc3ccccc3cc21 (stereo not given),> 100
2,CCOC1OC(c2ccccc2)=Cc2nc3ccccc3cc21 (stereo not given),20

# Test system: Klebsiella pneumoniae
# Test: Antibacterial activity against Klebsiella pneumoniae ATCC 700603 after 24 hrs by broth microdilution method
# Assay type: functional, organism-based
# Details: ATCC 700603, 24 h
# How it was run: as §4
row,Structure (SMILES),IC50 [µM]
1,COC1OC(c2ccccc2)=Cc2nc3ccccc3cc21 (stereo not given),> 100
2,CCOC1OC(c2ccccc2)=Cc2nc3ccccc3cc21 (stereo not given),56

# Test system: T47D
# Test: Growth inhibition of human T47D cells after 48 hrs by sulforhodamine B assay
# Assay type: functional
# Details: not given
# How it was run: as §2
row,Structure (SMILES),GI50 [µM]
1,C=CCN1C(c2ccccc2)=Cc2nc3ccccc3cc2C1C(Cl)(Cl)Cl (stereo not given),48
2,ClC(Cl)(Cl)C1c2cc3ccccc3nc2C=C(c2ccccc2)N1CCc1ccccc1 (stereo not given),60
3,ClC(Cl)(Cl)C1c2cc3ccccc3nc2C=C(c2ccccc2)N1CCN1CCOCC1 (stereo not given),26
4,COC1OC(c2ccccc2)=Cc2nc3ccccc3cc21 (stereo not given),> 100
5,CCOC1OC(c2ccccc2)=Cc2nc3ccccc3cc21 (stereo not given),> 100
6,ClC(Cl)(Cl)C1c2cc3ccccc3nc2C=C(c2ccccc2)N1Cc1ccccc1 (stereo not given),71
7,CCCCN1C(c2ccccc2)=Cc2nc3ccccc3cc2C1C(Cl)(Cl)Cl (stereo not given),15
8,CCOc1ccc(CCN2C(c3ccccc3)=Cc3nc4ccccc4cc3C2C(Cl)(Cl)Cl)cc1OCC (stereo not given),54

# Test system: Candida parapsilosis
# Test: Antifungal activity against Candida parapsilosis ATCC 22019 after 48 hrs by broth microdilution method
# Assay type: functional, organism-based
# Details: Lodderomyces parapsilosis, ATCC 22019, 48 h
# How it was run: as §1
row,Structure (SMILES),IC50 [µM]
1,COC1OC(c2ccccc2)=Cc2nc3ccccc3cc21 (stereo not given),> 100
2,CCOC1OC(c2ccccc2)=Cc2nc3ccccc3cc21 (stereo not given),20

# Test system: Enterococcus faecalis
# Test: Antibacterial activity against Enterococcus faecalis ATCC 29212 after 24 hrs by broth microdilution method
# Assay type: functional, organism-based
# Details: ATCC 29212, 24 h
# How it was run: as §4
row,Structure (SMILES),IC50 [µM]
1,COC1OC(c2ccccc2)=Cc2nc3ccccc3cc21 (stereo not given),> 100
2,CCOC1OC(c2ccccc2)=Cc2nc3ccccc3cc21 (stereo not given),25

# Test system: Nakaseomyces glabratus
# Test: Antifungal activity against Candida glabrata ATCC 90030 after 48 hrs by broth microdilution method
# Assay type: functional, organism-based
# Details: ATCC 90030, 48 h
# How it was run: as §1
row,Structure (SMILES),IC50 [µM]
1,COC1OC(c2ccccc2)=Cc2nc3ccccc3cc21 (stereo not given),> 100
2,CCOC1OC(c2ccccc2)=Cc2nc3ccccc3cc21 (stereo not given),18

# Test system: Candida albicans
# Test: Antifungal activity against Candida albicans ATCC 90028 after 48 hrs by broth microdilution method
# Assay type: functional, organism-based
# Details: ATCC 90028, 48 h
# How it was run: as §1
row,Structure (SMILES),IC50 [µM]
1,COC1OC(c2ccccc2)=Cc2nc3ccccc3cc21 (stereo not given),> 100
2,CCOC1OC(c2ccccc2)=Cc2nc3ccccc3cc21 (stereo not given),20

# Test system: Staphylococcus aureus
# Test: Antibacterial activity against epidemic methicillin-resistant Staphylococcus aureus 16 after 24 hrs by broth microdilution method
# Assay type: functional, organism-based
# Details: Staphylococcus aureus, 16, 24 h
# How it was run: as §3
row,Structure (SMILES),IC50 [µM]
1,COC1OC(c2ccccc2)=Cc2nc3ccccc3cc21 (stereo not given),> 100
2,CCOC1OC(c2ccccc2)=Cc2nc3ccccc3cc21 (stereo not given),17

# Reference: ChEMBL document CHEMBL1154977, “Antiproliferative activity of novel benzo[b][1,6]naphthyridines in human solid tumor cell lines” (Bioorg Med Chem Lett, 2010)
